Publication PMC5384874 (Medicinal chemistry (Shariqah (United Arab Emirates)), 2017)

Experiments:
Assay type in all cases: cell-based, human
A549 = test: Cytotoxicity assay, CCK-8 method, A549; conditions: read-out: IC50, cytotoxicity against A549; A549, CCK-8, 24 h incubation
In short: (§1)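 Cells grown in RPMI with 10% fetal bovine serum, penicillin (100 U/mL) and streptomycin (50 μg/mL), seeded in 96-well plates at […]. Test compound added at increasing concentrations; untreated cells as control. Incubated 24 h at 37 °C, 5% CO2, humidified. CCK-8 added, 2 h at 37 °C, read with europium detection protocol. IC50 versus DMSO-treated wells by logit method, at least three independent tests.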

HeLa = test: Cytotoxicity assay, CCK-8 method, HeLa; conditions: read-out: IC50, cytotoxicity against HeLa, CCK-8, 24 h incubation
In short: as §1

MCF-7 = test: Cytotoxicity assay, CCK-8 method, MCF-7; conditions: read-out: IC50, cytotoxicity against MCF-7; MCF-7, CCK-8, 24 h incubation
In short: as §1

**Q.** Which IC50 (A549) does the source give for phylactones F/G [5/6] here?
**A.** 7.8 µM

**Q.** And the IC50 (HeLa)?
**A.** 9.6 µM

**Q.** And the IC50 (MCF-7)?
**A.** 5.2 µM
